# Diaphorase inh: diaphorase inhibitors and chemical oxidizers, primary screen, counter-screen for diaphorase-coupled primary assays, biochemical, uHTS, resorufin fluorescence; diaphorase resazurin-to-resorufin fluorescence, NADH, 16 min; bacterial (C. kluyveri) enzyme, not human; inhibition, % at 20 µM; 190,000 tested, 0.69% active; AID 1217, 2008;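 active = primary screen inhibition at 20 µM above a set limit, cut at about 50% in these data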;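 note: plate controls were DMSO with full reaction for no effect and wells lacking NADH for full effect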
#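 Test system: diaphorase enzyme from Clostridium kluyveri; amount: diaphorase at 0.14 U/mL in enzyme working solution; detection: fluorescence of resorufin formed from resazurin, Ex 544/Em 590 nm; times: reaction incubation of 16 min at room temperature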
# HKDC1 inh: HKDC1 hexokinase inhibitors, primary screen, biochemical, fluorescence, uHTS | recombinant HKDC1, G6PDH/diaphorase resazurin coupled fluorescence | inhibition, % at 20 µM | 340,000 tested, 0.16% active | AID 493160, 2011;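 active = inhibition above about 35% when tested at 20 µM, limit read from the data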;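 note: plate controls were DMSO wells with enzyme for no effect and DMSO wells lacking enzyme for full effect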
# Target sequence (Q2TB90 whole entry, looked up): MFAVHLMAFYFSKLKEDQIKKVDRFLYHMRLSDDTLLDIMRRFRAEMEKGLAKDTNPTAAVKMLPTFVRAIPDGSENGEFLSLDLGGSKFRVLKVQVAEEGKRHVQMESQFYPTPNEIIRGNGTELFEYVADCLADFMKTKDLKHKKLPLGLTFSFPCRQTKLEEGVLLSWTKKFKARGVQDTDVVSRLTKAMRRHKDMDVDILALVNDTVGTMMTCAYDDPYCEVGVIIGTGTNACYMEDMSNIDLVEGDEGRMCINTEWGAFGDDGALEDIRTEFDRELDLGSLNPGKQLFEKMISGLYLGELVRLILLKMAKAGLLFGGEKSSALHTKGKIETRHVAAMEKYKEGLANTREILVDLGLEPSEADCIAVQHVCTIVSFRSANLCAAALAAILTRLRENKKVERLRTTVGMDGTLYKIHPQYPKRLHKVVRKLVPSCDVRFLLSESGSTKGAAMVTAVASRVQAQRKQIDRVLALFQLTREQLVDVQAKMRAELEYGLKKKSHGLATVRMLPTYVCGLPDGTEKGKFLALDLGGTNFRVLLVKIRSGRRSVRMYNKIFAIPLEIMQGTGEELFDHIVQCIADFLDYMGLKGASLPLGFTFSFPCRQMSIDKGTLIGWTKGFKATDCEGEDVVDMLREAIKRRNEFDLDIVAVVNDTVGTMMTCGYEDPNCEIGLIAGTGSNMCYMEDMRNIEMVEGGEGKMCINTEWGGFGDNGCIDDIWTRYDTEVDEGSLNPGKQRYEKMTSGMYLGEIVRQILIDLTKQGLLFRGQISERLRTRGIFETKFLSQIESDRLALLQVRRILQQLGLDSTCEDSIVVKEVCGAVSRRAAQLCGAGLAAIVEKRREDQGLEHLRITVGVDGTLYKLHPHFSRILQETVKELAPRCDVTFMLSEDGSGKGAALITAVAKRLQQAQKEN
#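 Material: recombinant HKDC1 hexokinase; Amount: HKDC1 at 5 µg/mL; Medium: Tris pH 8.0 buffer with MgCl2, Tween-20, BSA, BME; Schedule: 90 min reaction incubation at room temperature, dark; Technique: coupled resazurin fluorescence, excitation 525 nm, emission 613 nm.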
# G6PDH CS: L. mesenteroides G6PDH inhibitors, counter-screen for G6PDH-coupled screening assays, biochemical, Leuconostoc mesenteroides enzyme; Purified L. mesenteroides G6PDH, diaphorase/resazurin coupled fluorescence, 45 min; inhibition, % at 5 µM; 200,000 tested, 0.12% active; in the data active = inhibition above about 50%
# PfG6PD inh: PfG6PD enzyme inhibitors, primary screen, biochemical, fluorescence intensity, uHTS; glucose-6-phosphate dehydrogenase-6-phosphogluconolactonase (Plasmodium falciparum 3D7); PfGluPho enzyme, NADPH resazurin-diaphorase fluorescence; inhibition, % at 20 µM; 350,000 tested, 0.78% active; AID 504690, 2011;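 active = inhibition reaching at least a set limit at 20 µM in the primary screen, cut at about 59% in these data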;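 note: 0% = DMSO wells with substrate and 100% = DMSO wells lacking glucose-6-phosphate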
# Diaphorase act: compounds boosting diaphorase resazurin reduction – biochemical, uHTS, resorufin fluorescence, counter-screen for diaphorase-coupled primary assays, primary screen; Diaphorase/resazurin coupled assay, 16 min; stronger effect = higher value; 1 = vehicle wells, 0 = NADH-free wells; activation factor at 20 µM; 190,000 tested, 0.005% active;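 active = diaphorase activity raised at least twofold by the compound at 20 µM; inactive = activation factor below 2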
#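 Test system: Clostridium kluyveri diaphorase, purified enzyme; input: enzyme 0.07 U/mL final; buffer or medium: 50 mM HEPES pH 7.4 with 4.542 mM MgCl2, 0.005% Tween 20; also added: 0.114 mM NADH and 0.1 mM resazurin, final amounts; schedule: 16 min enzyme reaction, ambient temperature; technique: fluorescence of resorufin, 544 nm excitation, 590 nm emission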
# PfG6PD confirm: PfG6PD inhibitors, hit retest, confirmation, biochemical, fluorescence intensity, single concentration | recombinant PfGluPho, NADPH-diaphorase-resazurin fluorescence | AID 504753, 2011 | shares compounds with PfG6PD inh | inhibition, % at 20 µM | 2,400 tested, 34% active;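 active = inhibition of at least 50% at 20 µM in any single replicate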;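 note: 0% = DMSO with substrate and 100% = DMSO lacking glucose-6-phosphate substrate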
# Diaphorase 10uM: diaphorase inhibitors and chemical oxidizers, confirmation, counter-screen for P. falciparum G6PD inhibitor project, biochemical, fluorescence intensity, 10 µM NADPH. shares compounds with PfG6PD inh. diaphorase-coupled resazurin reduction, NADPH 10 uM. inhibition, % at 20 µM. 820 tested, 39% active;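 active = average inhibition reaching 50% or more with the compound at 20 µM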;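 note: resorufin red fluorescence formed as diaphorase reduces resazurin using NADPH; 0% = DMSO with enzyme and 100% = DMSO without enzyme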
# Diaphorase 30uM: diaphorase inhibitors and chemical oxidizers, confirmation, counter-screen for P. falciparum G6PD inhibitor project, biochemical, fluorescence intensity, 30 µM NADPH; inhibition, % at 20 µM; shares compounds with PfG6PD inh; AID 504863, 2011; Diaphorase/resazurin coupled assay, resorufin fluorescence; 820 tested, 29% active;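 active = inhibition averaging 50% or more, tested at 20 µM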;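 note: 0% = DMSO with enzyme and 100% = DMSO wells lacking diaphorase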
# An asterisk follows results filed as active; . = not tested or not shown. Hits are enriched below; roughly 1.2% of the tested compounds scored in any of these assays.
SMILES,Diaphorase inh,HKDC1 inh,G6PDH CS,PfG6PD inh,Diaphorase act,PfG6PD confirm,others
Cc1cccc(NC(=O)CSc2cccc3cccnc23)c1,.,-5.1,.,7.4,.,.,
COc1cc(/C=C/c2ccc3cccc(O)c3n2)cc(OC)c1OC,.,1.6,.,-0.7,.,.,
COC(=O)c1sc(=S)n(-c2cccc(Cl)c2)c1N,16.2,-14.7,5.8,72.5*,0.8,26.7,
Cc1[nH]c2ccccc2c1/C=N/Nc1ccccn1,21.1,.,-1.7,.,0.8,.,
COc1cc(CNc2ccc3[nH]c(=O)[nH]c3c2)ccc1OCc1ccc(Cl)cc1,.,15.0,.,63.4*,.,36.7,
COc1cccc2c1C(=N)c1c(O)c3c(c(O)c1C2=O)CC(O)(C(C)=O)CC3OC1CC(N)C(O)C(C)O1 (stereo unspecified),.,9.8,.,59.5*,.,20.1,
O=C(CSCc1ccc(Cl)cc1)N/N=C/c1ccco1,11.4,-3.3,5.6,59.6*,0.9,25.1,
Cc1ccc(NC(=O)CCn2cc(C(F)(F)F)ccc2=O)cc1,.,-0.6,.,2.9,.,.,
Cc1cc(Nc2ccc(C)c(Cl)c2)nc(N2CCOCC2)n1,.,-1.6,.,65.8*,.,7.6,
Cc1nc2sc3c(c2c(=O)[nH]1)CCC3,-7.1,3.0,4.3,5.6,1.1,.,
CC(C)OCCCN1C=C2C(=O)C(C)(OC(=O)CCc3ccccc3)C(=O)C=C2C=C1c1ccc(C#N)cc1 (stereo unspecified),.,28.6,.,81.2*,.,26.7,
Cc1ccc2[nH]c(O)c(N=NC(=O)C(C)n3cnc4ccccc4c3=O)c2c1 (stereo unspecified),22.7,10.0,1.3,68.3*,0.8,49.8*,Diaphorase 10uM=67.8*;Diaphorase 30uM=55.5*
O=C1C=CC(=O)N1c1ccc(-c2nc3ccccc3o2)cc1,.,.,.,107.5*,.,76.9*,Diaphorase 10uM=-24.7;Diaphorase 30uM=-2.9
Cc1ccc(S(=O)(=O)N(C)C)cc1NC(=O)CSc1nc2ncc(Cl)cc2[nH]1,.,0.7,.,65.8*,.,52.2*,Diaphorase 10uM=15.2;Diaphorase 30uM=39.4
O=C(CNc1cccc2ccccc12)N/N=C/c1ccccn1,.,18.1,.,59.6*,.,20.2,
S=C(c1ccc(-c2ccc(Cl)c(Cl)c2)o1)N1CCOCC1,26.6,-1.9,-32.6,32.3,0.7,.,
CCOC(=O)c1c(C)[nH]c(C)c1C(=O)COC(=O)c1cccs1,.,0.7,.,59.6*,.,13.8,
CCN(CCS(=O)(=O)c1ccc(Cl)cc1)C(=O)Nc1ccccc1,.,-0.3,.,0.2,.,.,
OCCNc1c2ccccc2nc2c(F)c(F)c(F)c(F)c12,16.7,-5.7,-12.7,4.9,0.8,.,
COc1ccc(S(=O)(=O)NC(C)C(=O)NCCN2CCOCC2)cc1Cl (stereo unspecified),.,-6.8,.,5.4,.,.,
CC1(OC(=O)CCc2ccccc2)C(=O)C=C2C=C(c3ccc(C#N)cc3)N(C3CCCC3)C=C2C1=O (stereo unspecified),.,19.2,.,60.8*,.,19.4,
O=CNc1ccc2c3c(cccc13)-c1ccccc1-2,.,25.5,.,103.7*,.,18.3,
COc1ccc(C(=O)Nc2cccc(C(=O)Nc3cc(C)ccn3)c2)cc1,.,1.1,.,2.0,.,.,
CC1(C)NC(=O)N(CC(=O)OCC(=O)c2ccc(Cl)s2)C1=O,.,-3.9,.,-6.2,.,.,
CCn1c(/C=C/c2c(C)n(CC)c3ccccc23)nc2ccccc2c1=O,8.3,7.4,-30.9,0.2,0.9,.,
SMILES,Diaphorase inh,HKDC1 inh,G6PDH CS,PfG6PD inh,Diaphorase act,PfG6PD confirm,others
N#Cc1c(N2CCCC2)nc(N)c2c(N)nc(N3CCCC3)cc12,-56.8,20.4,-57.6,106.8*,1.6,29.3,
O=C(Nc1nnc(CSCc2ccc(F)cc2)s1)c1cccc([N+](=O)[O-])c1,11.3,-2.8,-14.1,73.0*,0.9,44.4,
CCC(=O)Nc1ccc(N2CCOCC2)c(S(=O)(=O)Nc2ccc(Cl)cc2)c1,.,-1.4,.,61.0*,.,36.5,
COc1ccccc1/C=N\NC(=O)c1c(C)nc2ccc(Cl)cn12,.,0.9,.,49.4,.,23.4,
NC(=O)CN1CCOCCOCCN(CC(N)=O)CCOCCOCC1,2.4,1.5,5.3,-16.4,1,.,
COc1cc(/C=C2\SC(=O)N(Cc3ccc(F)cc3)C2=O)cc([N+](=O)[O-])c1O,24.4,14.1,18.8,-24.6,0.8,.,
Cc1ccc2c(c1)nnn2C1CCN(C(=O)NCc2ccccc2)CC1,-17.4,2.8,10.6,7.7,1.2,.,
Cc1ccc(/C(N)=N/OC(=O)c2cccc(Cn3cc(C(F)(F)F)ccc3=O)c2)cc1,.,0.9,.,24.9,.,.,
O=c1c(Br)ccc(Br)cc1Br,.,31.8,.,65.8*,.,45.1,
O=C(Nc1nccc(-c2cccs2)n1)c1ccccc1Cl,-4.1,5.7,-1.4,142.4*,1,109.8*,Diaphorase 10uM=101.6*;Diaphorase 30uM=81.1*
COc1ccc(Nc2nnc(SCc3cc(=O)n4ccsc4n3)s2)cc1,28.6,15.1,7.6,82.1*,0.7,47.4,
CCc1cc(-c2n[nH]c(C)c2-c2nc3ccccc3s2)c(O)cc1OCC(=O)NN,-4.1,-5.5,7.6,20.0,1,.,
CC(OC(=O)CCN=C1NS(=O)(=O)c2ccccc21)C(=O)Nc1ccc(N(C)C)cc1 (stereo unspecified),.,4.8,.,70.3*,.,4.9,
CCNc1ccccc1CP(=O)(c1ccccc1)c1ccccc1O (stereo unspecified),.,22.9,.,81.1*,.,86.7*,Diaphorase 10uM=43.7;Diaphorase 30uM=23.0
CN1OC[C@@H]2CN(Cc3ccccc3)[C@H](c3cccc(Oc4ccccc4)c3)C[C@@H]21,.,0.8,.,0.0,.,.,
Cc1ccc(/C=C/C(=O)N2CCN(S(=O)(=O)/C=C/c3ccccc3)CC2)o1,.,-2.6,.,63.4*,.,15.5,
COCCNC(=S)Nc1ccc(N2CCOCC2)c(S(=O)(=O)Nc2ccc(Cl)cc2)c1,.,.,.,91.7*,.,70.0*,Diaphorase 10uM=-36.8;Diaphorase 30uM=-6.5
Oc1ccc(N2CCN(c3ncnc4sc(-c5ccccc5)cc34)CC2)cc1,32.6,4.2,-4.0,71.8*,0.7,22.9,
Cc1nc2ccc(Cl)cc2nc(C)/c1=N\O,58.2*,2.0,32.6,59.5*,0.4,11.4,
CN1CC(=O)N(CC(=O)NCCc2ccc(F)cc2)c2ccccc2C1=O,14.9,-1.1,-4.3,0.4,0.9,.,
NC(=S)NN=Cc1nccc2ccccc12,.,-22.1,.,80.0*,.,38.4,
Cc1ccccc1NC(=O)CSc1nc2ncc(Cl)cc2[nH]1,.,0.1,.,-7.5,.,.,
